In brackets after ≈: the same amount, converted by molar mass.
How the values were obtained:
Type in all cases: functional, Salmonella enterica subsp. enterica serovar Typhimurium
Salmonella typhimurium [1] = assay: Antimicrobial activity against Salmonella enterica serovar Typhimurium S21
Procedure, shortened: (§1)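 MICs measured by broth microdilution on the Sensititre automated system and interpreted by CLSI broth microdilution standards. Ciprofloxacin was also tested by agar dilution, widening the range to 0.0075–128 μg/ml. Quality control strains were E. coli ATCC 25922 and 35218, E. faecalis ATCC 29212, S. aureus ATCC 29213 and P. aeruginosa ATCC 27853.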

Salmonella typhimurium [2] = assay: Antimicrobial activity against Salmonella enterica serovar Typhimurium S21 gyrA+; procedure, shortened: as §1
Salmonella typhimurium [3] = assay: Antimicrobial activity against Salmonella enterica serovar Typhimurium S21 acrAB::Kan
Procedure, shortened: (§2)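 MICs by automated broth microdilution panels, interpreted to CLSI broth microdilution standards. Ciprofloxacin additionally tested by agar dilution across 0.0075 to 128 μg/ml. Quality control strains: E. coli ATCC 25922 and 35218, Enterococcus faecalis ATCC 29212, S. aureus ATCC 29213, P. aeruginosa ATCC 27853. Test strains are kanamycin-marked deletion mutants of ground-beef isolate S21.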

Salmonella typhimurium [4] = assay: Antimicrobial activity against Salmonella enterica serovar Typhimurium S21 tolC::Kan; procedure, shortened: as §2
Salmonella typhimurium [5] = assay: Antimicrobial activity against Salmonella enterica serovar Typhimurium S21-1 gyrA+; procedure, shortened: as §1
Salmonella typhimurium [6] = assay: Antimicrobial activity against Salmonella enterica serovar Typhimurium CHS14 gyrA+ with GyrA D87G mutation; procedure, shortened: as §1
Salmonella typhimurium [7] = assay: Antimicrobial activity against Salmonella enterica serovar Typhimurium CHS14 acrAB::Kan with GyrA D87G mutation; procedure, shortened: as §1
Salmonella typhimurium [8] = assay: Antimicrobial activity against Salmonella enterica serovar Typhimurium CHS14 tolC::Kan with GyrA D87G mutant; procedure, shortened: as §1
Salmonella typhimurium [9] = assay: Antimicrobial activity against Salmonella enterica serovar Typhimurium CHS18 with GyrA S38F mutation; procedure, shortened: as §1
Salmonella typhimurium [10] = assay: Antimicrobial activity against Salmonella enterica serovar Typhimurium CHS18 gyrA+ with GyrA S38F mutation; procedure, shortened: as §1
Salmonella typhimurium [11] = assay: Antimicrobial activity against Salmonella enterica serovar Typhimurium CHS18 acrAB::Kan with GyrA S38F mutation; procedure, shortened: as §1
Salmonella typhimurium [12] = assay: Antimicrobial activity against Salmonella enterica serovar Typhimurium CHS18 tolC::Kan with GyrA S38F mutation; procedure, shortened: as §1
Salmonella typhimurium [13] = assay: Antimicrobial activity against Salmonella enterica serovar Typhimurium S21-4 acrAB::Kan with GyrA S83F, ParC S80I mutation; procedure, shortened: as §1
Salmonella typhimurium [14] = assay: Antimicrobial activity against Salmonella enterica serovar Typhimurium CS1 with GyrA S83F, D87N, ParC S80I mutation; procedure, shortened: as §1
Salmonella typhimurium [15] = assay: Antimicrobial activity against Salmonella enterica serovar Typhimurium CS1 gyrA+ with GyrA S83F, D87N, ParC S80I mutation; procedure, shortened: as §1
Salmonella typhimurium [16] = assay: Antimicrobial activity against Salmonella enterica serovar Typhimurium CS1 acrAB::Kan with GyrA S83F, D87N, ParC S80I mutation; procedure, shortened: as §1
Salmonella typhimurium [17] = assay: Antimicrobial activity against Salmonella enterica serovar Typhimurium CS1 tolC::Kan with GyrA S83F, D87N, ParC S80I mutation; procedure, shortened: as §1
Salmonella typhimurium [18] = assay: Antimicrobial activity against Salmonella enterica serovar Typhimurium CS3 with GyrA S83F, D87N, ParC S80I mutation; procedure, shortened: as §1
Salmonella typhimurium [19] = assay: Antimicrobial activity against Salmonella enterica serovar Typhimurium CS3 gyrA+ with GyrA S83F, D87N, ParC S80I mutation; procedure, shortened: as §1
Salmonella typhimurium [20] = assay: Antimicrobial activity against Salmonella enterica serovar Typhimurium CS3 acrAB::Kan with GyrA S83F, D87N, ParC S80I mutation; procedure, shortened: as §1
Salmonella typhimurium [21] = assay: Antimicrobial activity against Salmonella enterica serovar Typhimurium CS3 tolC::Kan with GyrA S83F, D87N, parC S80I mutation; procedure, shortened: as §1
Salmonella typhimurium [22] = assay: Antimicrobial activity against Salmonella enterica serovar Typhimurium CS9 with GyrA S83F, D87N, ParC S80I mutation; procedure, shortened: as §1
Salmonella typhimurium [23] = assay: Antimicrobial activity against Salmonella enterica serovar Typhimurium CS9 gyrA+ with GyrA S83F, D87N, ParC S80I mutation; procedure, shortened: as §1
Salmonella typhimurium [24] = assay: Antimicrobial activity against Salmonella enterica serovar Typhimurium CS9 acrAB::Kan with GyrA S83F, D87N, ParC S80I mutation; procedure, shortened: as §1
Salmonella typhimurium [25] = assay: Antimicrobial activity against Salmonella enterica serovar Typhimurium CS9 tolC::Kan with GyrA S83F, D87N, ParC S80I mutation; procedure, shortened: as §1
Salmonella typhimurium [26] = assay: Antimicrobial activity against Salmonella enterica serovar Typhimurium CHS14 with GyrA D87G mutation; procedure, shortened: as §1
Salmonella typhimurium [27] = assay: Antimicrobial activity against Salmonella enterica serovar Typhimurium CHS38 with GyrA D87G mutation; procedure, shortened: as §1
Salmonella typhimurium [28] = assay: Antimicrobial activity against Salmonella enterica serovar Typhimurium CHS38 gyrA+ with GyrA D87G mutation; procedure, shortened: as §1
Salmonella typhimurium [29] = assay: Antimicrobial activity against Salmonella enterica serovar Typhimurium CHS38 acrAB::Kan with GyrA D87G mutation; procedure, shortened: as §1
Salmonella typhimurium [30] = assay: Antimicrobial activity against Salmonella enterica serovar Typhimurium CHS38 tolC::Kan with GyrA D87G mutation; procedure, shortened: as §1
Salmonella typhimurium [31] = assay: Antimicrobial activity against Salmonella enterica serovar Typhimurium S21-1 GyrA S83F mutant; procedure, shortened: as §1
Salmonella typhimurium [32] = assay: Antimicrobial activity against Salmonella enterica serovar Typhimurium S21-2 with GyrA S83F, ParC S80I mutation; procedure, shortened: as §1
Salmonella typhimurium [33] = assay: Antimicrobial activity against Salmonella enterica serovar Typhimurium S21-2 gyrA+ with ParC S80I mutation; procedure, shortened: as §1
Salmonella typhimurium [34] = assay: Antimicrobial activity against Salmonella enterica serovar Typhimurium S21-2 acrAB::Kan with GyrA S83F, ParC S80I mutation; procedure, shortened: as §1
Salmonella typhimurium [35] = assay: Antimicrobial activity against Salmonella enterica serovar Typhimurium S21-2 tolC::Kan with GyrA S83F, ParC S80I mutation; procedure, shortened: as §1
Salmonella typhimurium [36] = assay: Antimicrobial activity against Salmonella enterica serovar Typhimurium S21-3 with GyrA S83F, ParC S80I mutation; procedure, shortened: as §1
Salmonella typhimurium [37] = assay: Antimicrobial activity against Salmonella enterica serovar Typhimurium S21-3 gyrA+ with ParC S80I mutation; procedure, shortened: as §1
Salmonella typhimurium [38] = assay: Antimicrobial activity against Salmonella enterica serovar Typhimurium S21-3 acrAB::Kan with GyrA S83F, ParC S80I mutation; procedure, shortened: as §1
Salmonella typhimurium [39] = assay: Antimicrobial activity against Salmonella enterica serovar Typhimurium S21-3 tolC::Kan with GyrA S83F, ParC S80I mutation; procedure, shortened: as §1
Salmonella typhimurium [40] = assay: Antimicrobial activity against Salmonella enterica serovar Typhimurium S21-4 with GyrA S83F, ParC S80I mutation; procedure, shortened: as §1
Salmonella typhimurium [41] = assay: Antimicrobial activity against Salmonella enterica serovar Typhimurium S21-4 gyrA+ with ParC S80I mutation; procedure, shortened: as §1
Salmonella typhimurium [42] = assay: Antimicrobial activity against Salmonella enterica serovar Typhimurium S21-4 tolC::Kan with GyrA S83F, ParC S80I mutation; procedure, shortened: as §1

## NC[C@H]1O[C@H](O[C@H]2[C@H](O)[C@@H](O[C@H]3O[C@H](CO)[C@@H](O)[C@H](N)[C@H]3O)[C@H](N)C[C@@H]2N)[C@H](O)[C@@H](O)[C@@H]1O [KANAMYCIN]
Salmonella typhimurium [1]
  MIC: < 8 µg/mL
Salmonella typhimurium [2]
  MIC: < 8 µg/mL
Salmonella typhimurium [3]
  MIC: > 64 µg/mL
Salmonella typhimurium [4]
  MIC: > 64 µg/mL
Salmonella typhimurium [5]
  MIC: < 8 µg/mL
Salmonella typhimurium [6]
  MIC: > 64 µg/mL
Salmonella typhimurium [7]
  MIC: > 64 µg/mL
Salmonella typhimurium [8]
  MIC: > 64 µg/mL
Salmonella typhimurium [9]
  MIC: 8 µg/mL (≈ 16.5 µM)
Salmonella typhimurium [10]
  MIC: > 64 µg/mL
Salmonella typhimurium [11]
  MIC: > 64 µg/mL
Salmonella typhimurium [12]
  MIC: > 64 µg/mL
Salmonella typhimurium [13]
  MIC: > 64 µg/mL
Salmonella typhimurium [14]
  MIC: < 8 µg/mL
Salmonella typhimurium [15]
  MIC: > 64 µg/mL
Salmonella typhimurium [16]
  MIC: > 64 µg/mL
Salmonella typhimurium [17]
  MIC: > 64 µg/mL
Salmonella typhimurium [18]
  MIC: < 8 µg/mL
Salmonella typhimurium [19]
  MIC: > 64 µg/mL
Salmonella typhimurium [20]
  MIC: > 64 µg/mL
Salmonella typhimurium [21]
  MIC: > 64 µg/mL
Salmonella typhimurium [22]
  MIC: < 8 µg/mL
Salmonella typhimurium [23]
  MIC: > 64 µg/mL
Salmonella typhimurium [24]
  MIC: > 64 µg/mL
Salmonella typhimurium [25]
  MIC: > 64 µg/mL
Salmonella typhimurium [26]
  MIC: < 8 µg/mL
Salmonella typhimurium [27]
  MIC: 8 µg/mL (≈ 16.5 µM)
Salmonella typhimurium [28]
  MIC: > 64 µg/mL
Salmonella typhimurium [29]
  MIC: > 64 µg/mL
Salmonella typhimurium [30]
  MIC: > 64 µg/mL

## CC(=O)OCC1=C(C(=O)O)N2C(=O)[C@@H](NC(=O)Cc3cccs3)[C@H]2SC1 [CEPHALOTHIN]
Salmonella typhimurium [1]
  MIC: < 2 µg/mL
Salmonella typhimurium [2]
  MIC: < 2 µg/mL
Salmonella typhimurium [3]
  MIC: < 2 µg/mL
Salmonella typhimurium [4]
  MIC: < 2 µg/mL
Salmonella typhimurium [31]
  MIC: 8 µg/mL (≈ 20.2 µM)
Salmonella typhimurium [5]
  MIC: 8 µg/mL (≈ 20.2 µM)
Salmonella typhimurium [32]
  MIC: > 32 µg/mL
Salmonella typhimurium [33]
  MIC: > 32 µg/mL
Salmonella typhimurium [34]
  MIC: 8 µg/mL (≈ 20.2 µM)
Salmonella typhimurium [35]
  MIC: 8 µg/mL (≈ 20.2 µM)
Salmonella typhimurium [36]
  MIC: > 32 µg/mL
Salmonella typhimurium [37]
  MIC: > 32 µg/mL
Salmonella typhimurium [38]
  MIC: 8 µg/mL (≈ 20.2 µM)
Salmonella typhimurium [6]
  MIC: < 2 µg/mL
Salmonella typhimurium [7]
  MIC: < 2 µg/mL
Salmonella typhimurium [8]
  MIC: < 2 µg/mL
Salmonella typhimurium [9]
  MIC: 4 µg/mL (≈ 10.1 µM)
Salmonella typhimurium [10]
  MIC: 4 µg/mL (≈ 10.1 µM)
Salmonella typhimurium [11]
  MIC: 2 µg/mL (≈ 5.04 µM)
Salmonella typhimurium [12]
  MIC: 2 µg/mL (≈ 5.04 µM)
Salmonella typhimurium [13]
  MIC: 8 µg/mL (≈ 20.2 µM)
Salmonella typhimurium [39]
  MIC: 8 µg/mL (≈ 20.2 µM)
Salmonella typhimurium [40]
  MIC: > 32 µg/mL
Salmonella typhimurium [41]
  MIC: > 32 µg/mL
Salmonella typhimurium [42]
  MIC: 8 µg/mL (≈ 20.2 µM)
Salmonella typhimurium [14]
  MIC: 16 µg/mL (≈ 40.4 µM)
Salmonella typhimurium [15]
  MIC: 8 µg/mL (≈ 20.2 µM)
Salmonella typhimurium [16]
  MIC: 8 µg/mL (≈ 20.2 µM)
Salmonella typhimurium [17]
  MIC: 8 µg/mL (≈ 20.2 µM)
Salmonella typhimurium [18]
  MIC: 16 µg/mL (≈ 40.4 µM)
Salmonella typhimurium [19]
  MIC: 8 µg/mL (≈ 20.2 µM)
Salmonella typhimurium [20]
  MIC: 8 µg/mL (≈ 20.2 µM)
Salmonella typhimurium [21]
  MIC: 8 µg/mL (≈ 20.2 µM)
Salmonella typhimurium [22]
  MIC: 16 µg/mL (≈ 40.4 µM)
Salmonella typhimurium [23]
  MIC: 8 µg/mL (≈ 20.2 µM)
Salmonella typhimurium [24]
  MIC: 8 µg/mL (≈ 20.2 µM)
Salmonella typhimurium [25]
  MIC: 8 µg/mL (≈ 20.2 µM)
Salmonella typhimurium [26]
  MIC: 4 µg/mL (≈ 10.1 µM)
Salmonella typhimurium [27]
  MIC: 8 µg/mL (≈ 20.2 µM)
Salmonella typhimurium [28]
  MIC: 16 µg/mL (≈ 40.4 µM)
Salmonella typhimurium [29]
  MIC: 8 µg/mL (≈ 20.2 µM)
Salmonella typhimurium [30]
  MIC: 8 µg/mL (≈ 20.2 µM)

Reference: ChEMBL document CHEMBL1142136, “Contribution of target gene mutations and efflux to decreased susceptibility of Salmonella enterica serovar typhimurium to fluoroquinolones and other antimicrobials” (2007)
